Test results taken from ChEMBL document CHEMBL1122496, “A new class of nonhormonal pregnancy-terminating agents. Synthesis and contragestational activity of 3,5-diaryl-s-triazoles” (J Med Chem, 1983).

What was measured:
Cricetinae gen. sp. [1] = test: (§1) Pregnancy-terminating activity in hamster when administered sc; type: functional
Cricetinae gen. sp. [2] = test: Pregnancy-terminating activity in hamster when administered perorally; type: functional, Cricetulus griseus; details: po
Rattus norvegicus [3] = test: Pregnancy-terminating activity in rat when administered sc; type: functional
Method in brief: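 Pregnant rats were dosed once daily for 5 consecutive days, from day 6 to day 10. Compound was given in sesame oil containing 20% benzyl benzoate to groups of 5–30 animals at three to six dose levels.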

Rattus norvegicus [4] = test: Pregnancy-terminating activity in rat when administered po; type: functional
[5] = Solubility in sesame oil containing 20% of benzyl benzoate; type: physicochemical
Cricetinae gen. sp. [6] = test: as §1; type: functional, Cricetulus griseus
Method in brief: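 Pregnant hamsters were dosed daily for 5 consecutive days, from day 4 to day 8. Compound was given in sesame oil with 20% benzyl benzoate to groups of 5–30 animals at three to six dose levels. ED50 is the dose that ended pregnancy in half of the animals.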

Rattus norvegicus [7] = test: Pregnancy-terminating activity in Rat when administered sc; type: functional
Method in brief: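 Pregnant rats were dosed once daily for 5 consecutive days, from day 6 to day 10. Compound was given in sesame oil containing 20% benzyl benzoate to groups of 5–30 animals at three to six dose levels. ED50 is the dose that terminated pregnancy in 50% of the animals.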

[8] = Cricetinae gen. sp., sc, read-out: ED50

Row | Compound | ED50 (Cricetinae gen. sp. [1]; [8]) [mg/kg] | ED50 (Cricetinae gen. sp. [2]) [mg/kg] | also measured
1 | Cc1cccc(-c2n[nH]c(-c3ccccc3)n2)c1 | > 20 |  | 
2 | COc1cccc(-c2n[nH]c(-c3ccccc3C)n2)c1 | 0.08 | 5 | 
3 | CCc1ccccc1-c1n[nH]c(-c2cccc(OC)c2OC)n1 | 10 |  | 
4 | Cc1ccccc1-c1n[nH]c(-c2cccc(Cl)c2)n1 | 0.6 | > 20 | 
5 | Cc1ccc(Cl)cc1-c1n[nH]c(-c2ccccc2)n1 | 1.2 |  | 
6 | C=CCOc1cccc(-c2nc(-c3ccccc3C)n[nH]2)c1 | 0.15 | 5 | 
7 | COc1cccc(-c2n[nH]c(-c3ccccc3C=O)n2)c1 | 0.1 | 10 | 
8 | CCOc1cccc(-c2n[nH]c(-c3ccccc3CC)n2)c1 | 0.04 | 4 | ED50 (Rattus norvegicus [3]): 0.3 mg/kg; ED50 (Rattus norvegicus [4]): > 10 mg/kg
9 | Cc1ccc(-c2n[nH]c(-c3ccccc3C)n2)cc1 | 20 |  | 
10 | COc1ccccc1-c1n[nH]c(-c2ccccc2C)n1 | 0.5 | > 5 | 
11 | CCc1ccccc1-c1n[nH]c(-c2ccc(OC)c(OC)c2)n1 | 0.05 | > 5 | 
12 | Cc1ccc(-c2n[nH]c(-c3ccccc3)n2)cc1 | > 20 |  | 
13 | c1ccc(-c2nc3n(n2)CCc2ccccc2-3)cc1 |  |  | Solubility [5]: ~ 100 mg ml-1; ED50 (Cricetinae gen. sp. [6]): 1 mg/kg; ED50 (Rattus norvegicus [7]): 16 mg/kg
14 | COc1cccc(-c2n[nH]c(-c3cccc(C)c3)n2)c1 | 15 |  | 
15 | Cc1ccccc1-c1n[nH]c(-c2ccc(F)cc2)n1 | 3.5 |  | 
16 | CCc1ccccc1-c1n[nH]c(-c2cc(OC)cc(OC)c2)n1 | 10 |  | 
17 | CC(C)c1ccccc1-c1n[nH]c(-c2ccccc2)n1 | 10 |  | 
18 | COc1cccc(-c2n[nH]c(-c3ccc(Cl)cc3C)n2)c1 | 0.04 | 5 | ED50 (Rattus norvegicus [3]): 0.5 mg/kg; ED50 (Rattus norvegicus [4]): > 10 mg/kg
19 | Cc1ccc(C)c(-c2n[nH]c(-c3ccccc3)n2)c1 | > 10 |  | 
20 | c1ccc(-c2n[nH]c(-c3ccccc3)n2)cc1 | 6 | 10 | 
21 | COc1cccc(-c2n[nH]c(-c3cc(C)ccc3C)n2)c1 | 2.5 |  | 
22 | CCc1ccccc1-c1n[nH]c(-c2ccccc2)n1 | 0.15 | 5 | 
23 | CCCCc1ccccc1-c1n[nH]c(-c2cccc(OC)c2)n1 | 12 | 10 | 
24 | COc1cccc(-c2n[nH]c(-c3cc(Cl)ccc3C)n2)c1 | 0.35 |  | 
25 | Cc1ccccc1-c1n[nH]c(-c2ccccc2C)n1 | 0.7 | > 10 | 
26 | c1ccc(-c2nc3n(n2)Cc2ccccc2-3)cc1 |  |  | Solubility [5]: ~ 30 mg ml-1; ED50 (Cricetinae gen. sp. [6]): 3.5 mg/kg; ED50 (Rattus norvegicus [7]): 1.8 mg/kg

Row | Compound | ED50 (Cricetinae gen. sp. [1]; [8]) [mg/kg] | ED50 (Cricetinae gen. sp. [2]) [mg/kg] | also measured
27 | COc1ccc(-c2n[nH]c(-c3ccccc3)n2)c(C)c1 | > 10 |  | 
28 | Cc1ccccc1-c1nc(-c2ccc(N(C)C)cc2)n[nH]1 | 10 |  | 
29 | CCCCc1ccccc1-c1n[nH]c(-c2ccccc2)n1 | 17 |  | 
30 | COc1cccc(-c2n[nH]c(-c3cc(OC)ccc3C)n2)c1 | 1 |  | 
31 | Cc1ccccc1-c1n[nH]c(-c2ccccc2)n1 | 0.3 | 10 | Solubility [5]: > 100 mg/mL; ED50 (Rattus norvegicus [3]): 2 mg/kg; ED50 (Rattus norvegicus [4]): 50 mg/kg; ED50 (Cricetinae gen. sp. [1]): 0.3 mg/kg; ED50 (Rattus norvegicus [7]): 2 mg/kg
32 | CCc1ccccc1-c1n[nH]c(-c2cccc(-c3ccccc3)c2)n1 | 10 | 10 | 
33 | C=CCOc1cccc(-c2nc(-c3ccccc3CC)n[nH]2)c1 | 0.12 | 5 | 
34 | COc1cccc(-c2nc(-c3ccc(OC)cc3C)n[nH]2)c1 | 0.2 | > 5 | 
35 | COc1cccc(-c2n[nH]c(-c3ccc(C)cc3C)n2)c1 | 0.04 | 10 | ED50 (Rattus norvegicus [3]): 0.6 mg/kg; ED50 (Rattus norvegicus [4]): > 10 mg/kg
36 | COc1cccc(-c2n[nH]c(-c3ccc(C)cc3)n2)c1 | 7 |  | 
37 | Cc1ccccc1-c1n[nH]c(-c2ccccc2Cl)n1 | 15 |  | 
38 | COc1ccc(C)c(-c2n[nH]c(-c3ccccc3)n2)c1 | > 10 |  | 
39 | c1ccc(-c2nc3c4ccccc4ccn3n2)cc1 | 0.25 |  | Solubility [5]: ~ 10 mg ml-1; ED50 (Rattus norvegicus [7]): 2.5 mg/kg
40 | COc1cccc(-c2n[nH]c(-c3ccccc3C(C)C)n2)c1 | 4 | 10 | 
41 | Cc1ccc(-c2n[nH]c(-c3ccccc3)n2)c(C)c1 | 0.2 | > 5 | 
42 | CCc1ccccc1-c1n[nH]c(-c2cccc(F)c2)n1 | 0.4 | > 5 | 
43 | Cc1ccccc1-c1n[nH]c(-c2cccc(C(F)(F)F)c2)n1 | 0.6 | > 20 | 
44 | COc1cccc(-c2n[nH]c(-c3ccccc3CO)n2)c1 | 0.08 | 15 | 
45 | CCc1ccccc1-c1n[nH]c(-c2ccc3c(c2)OCO3)n1 | 0.03 | 3 | ED50 (Rattus norvegicus [3]): 0.6 mg/kg; ED50 (Rattus norvegicus [4]): ~20 mg/kg
46 | Cc1ccccc1-c1n[nH]c(-c2ccc(Cl)cc2)n1 | 4 |  | 
47 | CCc1ccccc1-c1n[nH]c(-c2ccc(OC)cc2)n1 | 0.15 | 5 | 
48 | Cc1cccc(-c2n[nH]c(-c3ccccc3C)n2)c1 | 4 |  | 
49 | Cc1cc(Cl)ccc1-c1n[nH]c(-c2ccccc2)n1 | 0.14 | 4 | 
50 | CCc1ccccc1-c1n[nH]c(-c2cccc(C)c2C)n1 | 2 |  | 
51 | Cc1ccccc1-c1n[nH]c(-c2ccc(-c3ccccc3)cc2)n1 | 10 |  | 
52 | CCOc1cccc(-c2n[nH]c(-c3ccccc3C)n2)c1 | 0.06 | 5 | 
